Experimental data as given in ChEMBL document CHEMBL2040780, “Antiarrhythmic properties of phenylpiperazine derivatives of phenytoin with α₁-adrenoceptor affinities” (Bioorg Med Chem, 2012).
The source made the active and inactive calls. The rule behind the calls is not given here.

Experiments:
[1] = test system: Rattus norvegicus; experiment: Antiarrhythmic activity in iv dosed Wistar rat assessed as protection against adrenaline-induced extrasystoles administered 15 mins prior to adrenaline-challenge; type: functional, organism-based; conditions: Heart
Summary of the method: (§1)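 Szekeres model in male Wistar rats anaesthetised with thiopental (60 mg/kg ip). Test compound given iv in water (2.5–10 mg/kg) 15 min before adrenaline 20 µg/kg iv. Scored for extrasystoles, bigeminy and mortality; activity means no premature beats and inhibited arrhythmia versus controls.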

[2] = test system: Rattus norvegicus; experiment: Antiarrhythmic activity in iv dosed Wistar rat assessed as protection against adrenaline-induced bigeminy administered 15 mins prior to adrenaline-challenge; type: functional, organism-based; conditions: Heart; summary of the method: as §1
[3] = test system: Rattus norvegicus; experiment: Antiarrhythmic activity in iv dosed Wistar rat assessed as protection against adrenaline-induced arrhythmia administered 15 mins prior to adrenaline-challenge; type: functional; conditions: Heart; summary of the method: as §1
[4] = test system: Rattus norvegicus; experiment: Cardiotoxicity in Wistar rat assessed as effect on QRS interval at 5 mg/kg, iv after 5 mins; type: toxicity, organism-based; parameters: dose 5 mg/kg, route intravenous; conditions: in vivo
Summary of the method: (§2)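 Male Wistar rats (180–250 g), anaesthetised with thiopental 60 mg/kg ip. Compound given iv in water at 10 mg/kg, or at a lower starting dose of 5 or 2.5 mg/kg. Standard lead II ECG recorded at 50 mm/s just before dosing and at 1, 5 and 15 min after. Heart rate and P–Q, Q–T and QRS intervals were read. n=6 per group, mean ± SEM, one-way ANOVA.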

[5] = test system: Rattus norvegicus; experiment: Cardiotoxicity in Wistar rat assessed as effect on QRS interval at 5 mg/kg, iv after 15 mins; type: toxicity, organism-based; parameters: dose 5 mg/kg, route intravenous; conditions: in vivo, 0.25 h; summary of the method: as §2
[6] = test system: Rattus norvegicus; experiment: Cardiotoxicity in Wistar rat assessed as effect on Q-T interval at 5 mg/kg, iv after 15 mins; type: toxicity, organism-based; parameters: dose 5 mg/kg, route intravenous; conditions: in vivo, 0.25 h; summary of the method: as §2
[7] = test system: Rattus norvegicus; experiment: Antiarrhythmic activity in dosed Wistar rat assessed as protection against barium chloride-induced fibrillation administered 15 mins prior to barium chloride-challenge; type: functional, Heart
Summary of the method: (§3)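 Szekeres model in male Wistar rats. Activity is gradual disappearance of arrhythmia with restored sinus rhythm; protection against disturbances and death scored. Groups of 6 animals.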

[8] = test system: Rattus norvegicus; experiment: Antiarrhythmic activity in Wistar rat assessed as effect on heart beat at 5 mg/kg, iv after 5 mins; type: functional; summary of the method: as §2
[9] = test system: Rattus norvegicus; experiment: Antiarrhythmic activity in Wistar rat assessed as effect on heart beat at 5 mg/kg, iv after 1 min; type: functional; summary of the method: as §2
[10] = test system: Rattus norvegicus; experiment: Cardiotoxicity in Wistar rat assessed as effect on P-Q interval at 5 mg/kg, iv after 1 min; type: toxicity, organism-based; parameters: dose 5 mg/kg, route intravenous; conditions: in vivo; summary of the method: as §2
[11] = test system: Rattus norvegicus; experiment: Cardiotoxicity in Wistar rat assessed as effect on P-Q interval at 5 mg/kg, iv after 5 mins; type: toxicity, organism-based; parameters: dose 5 mg/kg, route intravenous; conditions: in vivo; summary of the method: as §2
[12] = test system: Rattus norvegicus; experiment: Hypotensive activity in normotensive Wistar rat assessed as decrease in diastolic blood pressure at 2.5 to 10 mg/kg, iv after 1 min measured up to 60 mins; type: organism-based, Artery; parameters: dose 2.5-10 mg/kg, route intravenous; conditions: in vivo
Summary of the method: (§4)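 Right carotid artery cannulated with heparin-saline-filled tubing for blood pressure recording. After 5 min stabilisation, compound injected iv into the caudal vein (2.5–10 mg/kg, 1 ml/kg). Systolic and diastolic pressure followed for 60 min. n=6 per group, mean ± SEM, one-way ANOVA.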

[13] = test system: Rattus norvegicus; experiment: Hypotensive activity in normotensive Wistar rat assessed as decrease in diastolic blood pressure at 2.5 to 10 mg/kg, iv at 1 min; type: organism-based, Artery; parameters: dose 2.5-10 mg/kg, route intravenous; conditions: in vivo; summary of the method: as §4
[14] = test system: Rattus norvegicus; experiment: Antiarrhythmic activity in iv dosed Wistar rat assessed as protection against barium chloride-induced extrasystoles administered 15 mins prior to barium chloride-challenge; type: functional, Heart; summary of the method: as §3
[15] = test system: Rattus norvegicus; experiment: Cardiotoxicity in Wistar rat assessed as effect on Q-T interval at 5 mg/kg, iv after 1 min; type: toxicity, organism-based; parameters: dose 5 mg/kg, route intravenous; conditions: in vivo; summary of the method: as §2
[16] = test system: Rattus norvegicus; experiment: Antiarrhythmic activity in Wistar rat assessed as effect on heart beat at 5 mg/kg, iv after 15 mins; type: functional; summary of the method: as §2
[17] = test system: Rattus norvegicus; experiment: Cardiotoxicity in Wistar rat assessed as effect on Q-T interval at 5 mg/kg, iv after 5 mins; type: toxicity, organism-based; parameters: dose 5 mg/kg, route intravenous; conditions: in vivo; summary of the method: as §2
[18] = test system: Rattus norvegicus; experiment: Hypotensive activity in normotensive Wistar rat assessed as decrease in systolic blood pressure at 2.5 to 10 mg/kg, iv after 1 min measured up to 60 mins; type: organism-based, Artery; parameters: dose 2.5-10 mg/kg, route intravenous; conditions: in vivo; summary of the method: as §4
[19] = test system: Rattus norvegicus; experiment: Cardiotoxicity in Wistar rat assessed as effect on P-Q interval at 5 mg/kg, iv after 15 mins; type: toxicity, organism-based; parameters: dose 5 mg/kg, route intravenous; conditions: in vivo, 0.25 h; summary of the method: as §2
[20] = test system: Rattus norvegicus; experiment: Hypotensive activity in normotensive Wistar rat assessed as decrease in systolic blood pressure at 2.5 to 10 mg/kg, iv at 1 min; type: organism-based, Artery; parameters: dose 2.5-10 mg/kg, route intravenous; conditions: in vivo; summary of the method: as §4
[21] = target: T1, Adrenergic receptor alpha-1 (Rattus norvegicus, UniProt P15823+P23944+P43140); experiment: Displacement of [3H]prazosin from alpha1 adrenoceptor in rat cerebral cortex after 30 mins by microbeta scintillation counting; type: tissue-based
T1 sequence (P15823 whole entry): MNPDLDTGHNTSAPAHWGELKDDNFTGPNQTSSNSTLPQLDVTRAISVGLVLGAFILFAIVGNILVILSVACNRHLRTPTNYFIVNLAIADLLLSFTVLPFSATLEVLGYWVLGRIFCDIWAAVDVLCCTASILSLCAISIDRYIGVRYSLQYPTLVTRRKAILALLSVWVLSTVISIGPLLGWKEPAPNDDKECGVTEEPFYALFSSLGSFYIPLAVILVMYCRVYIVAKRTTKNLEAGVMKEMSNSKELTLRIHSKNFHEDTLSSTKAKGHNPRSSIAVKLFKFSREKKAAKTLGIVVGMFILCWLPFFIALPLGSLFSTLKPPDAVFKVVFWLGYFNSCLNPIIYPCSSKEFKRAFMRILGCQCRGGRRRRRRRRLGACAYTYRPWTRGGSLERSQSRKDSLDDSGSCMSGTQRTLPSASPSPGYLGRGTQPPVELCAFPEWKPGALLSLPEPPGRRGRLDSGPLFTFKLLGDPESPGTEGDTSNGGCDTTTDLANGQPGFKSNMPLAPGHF
T1 sequence (P23944 whole entry): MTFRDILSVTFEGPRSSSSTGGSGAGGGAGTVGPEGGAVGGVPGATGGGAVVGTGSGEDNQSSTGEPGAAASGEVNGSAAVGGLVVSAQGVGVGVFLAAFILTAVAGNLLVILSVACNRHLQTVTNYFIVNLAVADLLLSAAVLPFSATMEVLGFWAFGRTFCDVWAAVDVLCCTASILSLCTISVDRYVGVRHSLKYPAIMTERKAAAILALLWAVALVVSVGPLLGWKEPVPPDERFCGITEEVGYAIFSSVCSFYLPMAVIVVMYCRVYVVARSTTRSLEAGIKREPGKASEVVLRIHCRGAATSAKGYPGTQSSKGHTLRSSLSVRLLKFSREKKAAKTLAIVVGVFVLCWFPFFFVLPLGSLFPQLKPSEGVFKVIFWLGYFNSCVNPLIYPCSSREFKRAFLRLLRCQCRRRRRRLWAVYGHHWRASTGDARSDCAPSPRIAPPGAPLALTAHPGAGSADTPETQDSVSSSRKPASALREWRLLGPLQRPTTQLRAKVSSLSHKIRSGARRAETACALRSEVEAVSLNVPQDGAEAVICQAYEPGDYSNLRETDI
T1 sequence (P43140 whole entry): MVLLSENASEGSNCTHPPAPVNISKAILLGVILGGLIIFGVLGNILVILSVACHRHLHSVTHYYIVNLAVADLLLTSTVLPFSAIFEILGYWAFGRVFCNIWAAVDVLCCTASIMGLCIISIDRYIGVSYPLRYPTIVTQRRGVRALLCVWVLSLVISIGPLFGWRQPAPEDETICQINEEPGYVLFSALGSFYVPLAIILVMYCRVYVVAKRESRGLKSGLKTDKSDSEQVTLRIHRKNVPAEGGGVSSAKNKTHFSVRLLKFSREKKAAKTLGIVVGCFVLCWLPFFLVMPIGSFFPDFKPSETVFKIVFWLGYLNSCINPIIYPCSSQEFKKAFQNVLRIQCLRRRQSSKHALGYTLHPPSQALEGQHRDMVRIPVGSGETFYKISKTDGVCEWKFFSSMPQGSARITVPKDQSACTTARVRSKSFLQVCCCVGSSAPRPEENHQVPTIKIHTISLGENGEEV
Summary of the method: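 Rat cerebral cortex homogenised in ice-cold 50 mM Tris-HCl (pH 7.6 at 25 °C), washed twice at 20000×g and resuspended at 10 mg wet weight/ml. Incubated with [3H]prazosin (19.5 Ci/mmol) and test compound for 30 min at 25 °C. Nonspecific binding defined with 10 µM phentolamine. GF/B filtration, scintillation counting, three-parameter logistic competition fit.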

[22] = test system: Rattus norvegicus; experiment: Antiarrhythmic activity in Wistar rat assessed as protection against adrenaline-induced extrasystoles at 2.5 to 10 mg/kg, iv administered 15 mins prior to adrenaline-challenge; type: functional, organism-based; conditions: Heart; summary of the method: as §1
[23] = test system: Rattus norvegicus; experiment: Antiarrhythmic activity in barium chloride-induced Wistar rat arrhythmia model assessed as protection against mortality at 2.5 to 10 mg/kg, iv administered 15 mins prior to barium chloride-challenge; type: functional, organism-based; conditions: Heart; summary of the method: as §3
[24] = test system: Rattus norvegicus; experiment: Cardiotoxicity in Wistar rat assessed as effect on QRS interval at 5 mg/kg, iv after 1 min; type: toxicity, organism-based; parameters: dose 5 mg/kg, route intravenous; conditions: in vivo; summary of the method: as §2
[25] = test system: Rattus norvegicus; experiment: Antiarrhythmic activity in Wistar rat assessed as protection against adrenaline-induced bigeminy at 2.5 to 10 mg/kg, iv administered 15 mins prior to adrenaline-challenge; type: functional, organism-based; conditions: Heart; summary of the method: as §1

Row | Structure (SMILES) | Activity [1] | Activity [2] | ED50 [3] | Activity [4] | Activity [5] | Activity [6] | Activity [8] | Activity [9] | Activity [10] | Activity [11] | Activity [12] | Activity [13] | Activity [15] | Activity [16] | Activity [17] | Activity [18] | Activity [19] | Activity [20] | Ki [21] | Activity [24] | other results
1 | CC(C)NCC(O)COc1cccc2ccccc12 (stereo not drawn) | Active | Active |  |  |  |  |  |  |  |  |  |  |  |  |  |  |  |  |  |  | 
2 | CN1C(=O)N(CC(O)CN2CCN(c3ccccc3F)CC2)C(c2ccccc2)(c2ccccc2)C1=O.Cl (racemic) |  |  | 1.92 mg/kg | 17 ms | 16 ms | 68 ms | 251 min⁻¹ | 272 min⁻¹ | 64 ms | 62 ms | Non-toxic | Toxic | 81 ms | 258 min⁻¹ | 74 ms | Non-toxic | 59 ms | Toxic | 564.6 nM | 20 ms | Activity [7]: >50%; Activity [14]: >50%; pKi [21]: 6.25; Activity [22]: Active; Activity [23]: Active; Activity [25]: Active
3 | COC(=O)CN1C(=O)N(CC(O)CN2CCN(c3ccccc3)CC2)C(c2ccccc2)(c2ccccc2)C1=O.Cl (racemic) |  |  |  | 26 ms | 22 ms | 74 ms | 261 min⁻¹ | 246 min⁻¹ | 72 ms | 65.2 ms | Non-toxic | Toxic | 97 ms | 272 min⁻¹ | 81 ms | Non-toxic | 64 ms | Toxic |  | 33 ms | 
4 | COC(=O)CN1C(=O)N(CC(O)CN2CCN(c3ccccc3Cl)CC2)C(c2ccccc2)(c2ccccc2)C1=O.Cl (racemic) |  |  |  | 15 ms | 17 ms | 69 ms | 256 min⁻¹ | 290 min⁻¹ | 62 ms | 63 ms | Non-toxic | Toxic | 76 ms | 268 min⁻¹ | 76 ms | Non-toxic | 59 ms | Toxic | 354.7 nM | 16 ms | pKi [21]: 6.45
5 | c1ccc(CC2=NCCN2)cc1 [TOLAZOLINE] | Active | Active | 3.4 mg/kg |  |  |  |  |  |  |  |  |  |  |  |  |  |  |  |  |  | 
